Measured values reported in ChEMBL document CHEMBL2157922, “Synthesis and antifungal activity of diverse C-2 pyridinyl and pyridinylvinyl substituted quinolines” (2012).
In brackets after ≈: the same amount, converted by molar mass.

Assays:
Candida albicans [1] = experiment: Antifungal activity against Candida albicans ATCC 10231 after 48 hrs by broth microdilution technique; assay type: functional; settings: ATCC 10231, 48 h
In short: (§1)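 Yeasts were tested by CLSI broth microdilution in RPMI-1640 buffered to pH 7.0 with MOPS, with compound from 250 down to 0.98 in DMSO stocks. Trays were held at 30 °C in a moist, dark chamber. MIC100, the lowest concentration giving total visual inhibition against the growth control, was read by eye at 48 h.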

Saccharomyces cerevisiae = experiment: Antifungal activity against Saccharomyces cerevisiae ATCC 9763 after 48 hrs by broth microdilution technique; assay type: functional; settings: ATCC 9763, 48 h; in short: as §1
Cryptococcus neoformans [2] = experiment: Antifungal activity against Cryptococcus neoformans ATCC 32264 after 48 hrs by broth microdilution technique; assay type: functional; settings: ATCC 32264, 48 h; in short: as §1
Aspergillus fumigatus = experiment: Antifungal activity against Aspergillus fumigatus ATCC 26934 after 48 hrs by broth microdilution technique; assay type: functional; settings: ATCC 26934, 48 h
In short: (§2)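 Moulds and dermatophytes were run by CLSI broth microdilution in MOPS-buffered RPMI-1640 at pH 7.0. Aspergillus was incubated at 30 °C and dermatophytes at 28–30 °C, in a moist, dark chamber. MIC100, the lowest concentration with no visible growth, was read visually at a time set by growth of the control fungus.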

Aspergillus flavus = experiment: Antifungal activity against Aspergillus flavus ATCC 9170 after 48 hrs by broth microdilution technique; assay type: functional; settings: ATCC 9170, 48 h; in short: as §2
Aspergillus niger = experiment: Antifungal activity against Aspergillus niger ATCC 9029 after 48 hrs by broth microdilution technique; assay type: functional; settings: ATCC 9029, 48 h; in short: as §2
Nannizzia gypsea = experiment: Antifungal activity against Microsporum gypseum CCC 115 after 48 hrs by broth microdilution technique; assay type: functional; settings: CCC 115, 48 h; in short: as §2
Trichophyton rubrum = experiment: Antifungal activity against Trichophyton rubrum CCC 113 after 48 hrs by broth microdilution technique; assay type: functional; settings: CCC 113, 48 h
[3] = test system: Trichophyton mentagrophytes; experiment: Antifungal activity against Trichophyton mentagrophytes ATCC 9972 after 48 hrs by broth microdilution technique; assay type: functional; settings: ATCC 9972, 48 h; in short: as §2
Candida albicans [4] = experiment: Antifungal activity against Candida albicans CCC 125 after 48 hrs by broth microdilution technique; assay type: functional; settings: CCC 125, 48 h
Candida albicans [5] = experiment: Antifungal activity against Candida albicans CCC 126 after 48 hrs by broth microdilution technique; assay type: functional; settings: CCC 126, 48 h
Candida albicans [6] = experiment: Antifungal activity against Candida albicans CCC 127 after 48 hrs by broth microdilution technique; assay type: functional; settings: CCC 127, 48 h
Candida albicans [7] = experiment: Antifungal activity against Candida albicans CCC 128 after 48 hrs by broth microdilution technique; assay type: functional; settings: CCC 128, 48 h
Candida albicans [8] = experiment: Antifungal activity against Candida albicans CCC 129 after 48 hrs by broth microdilution technique; assay type: functional; settings: CCC 129, 48 h
Candida albicans [9] = experiment: Antifungal activity against Candida albicans CCC 130 after 48 hrs by broth microdilution technique; assay type: functional; settings: CCC 130, 48 h
Nakaseomyces glabratus = experiment: Antifungal activity against Candida glabrata CCC 115 after 48 hrs by broth microdilution technique; assay type: functional; settings: CCC 115, 48 h
Candida parapsilosis = experiment: Antifungal activity against Candida parapsilosis CCC 124 after 48 hrs by broth microdilution technique; assay type: functional; settings: Lodderomyces parapsilosis, CCC 124, 48 h
Pichia kudriavzevii = experiment: Antifungal activity against Candida krusei CCC 117 after 48 hrs by broth microdilution technique; assay type: functional; settings: CCC 117, 48 h
Candida tropicalis = experiment: Antifungal activity against Candida tropicalis CCC 131 after 48 hrs by broth microdilution technique; assay type: functional; settings: CCC 131, 48 h
Cryptococcus neoformans [10] = experiment: Antifungal activity against Cryptococcus neoformans IM 983040 after 48 hrs by broth microdilution technique; assay type: functional; settings: IM 983040, 48 h
In short: (§3)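 C. neoformans was tested by 96-well RPMI-1640 microdilution, with DMSO-matched growth and sterility control wells. Plates were incubated 48 h at 30 °C in a moist, dark chamber and read at OD405. % inhibition = 100 − (CTW − SCW)/(GCW − SCW), in duplicate. For the clinical isolates, MIC80 and MIC50 are the lowest concentrations giving 80% and 50% inhibition.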

Cryptococcus neoformans [11] = experiment: Antifungal activity against Cryptococcus neoformans IM 972724 after 48 hrs by broth microdilution technique; assay type: functional; settings: IM 972724, 48 h; in short: as §3
Cryptococcus neoformans [12] = experiment: Antifungal activity against Cryptococcus neoformans IM 042074 after 48 hrs by broth microdilution technique; assay type: functional; settings: IM 042074, 48 h; in short: as §3
Cryptococcus neoformans [13] = experiment: Antifungal activity against Cryptococcus neoformans IM 983036 after 48 hrs by broth microdilution technique; assay type: functional; settings: IM 983036, 48 h; in short: as §3
Cryptococcus neoformans [14] = experiment: Antifungal activity against Cryptococcus neoformans IM 00319 after 48 hrs by broth microdilution technique; assay type: functional; settings: IM 00319, 48 h; in short: as §3
Cryptococcus neoformans [15] = experiment: Antifungal activity against Cryptococcus neoformans IM 972751 after 48 hrs by broth microdilution technique; assay type: functional; settings: IM 972751, 48 h; in short: as §3
Cryptococcus neoformans [16] = experiment: Antifungal activity against Cryptococcus neoformans ATCC 32264 at 31.2 ug/ml after 48 hrs; assay type: functional; settings: ATCC 32264, 48 h; in short: as §3
Cryptococcus neoformans [17] = experiment: Antifungal activity against Cryptococcus neoformans ATCC 32264 at 15.6 ug/ml after 48 hrs; assay type: functional; settings: ATCC 32264, 48 h; in short: as §3
Candida albicans [18] = experiment: Antifungal activity against Candida albicans ATCC 10231 at 31.2 ug/ml after 24 hrs; assay type: functional; settings: ATCC 10231, 24 h
In short: (§4)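 C. albicans was grown in 96-well RPMI-1640 broth microdilution with compound wells diluted from DMSO stocks. Growth wells with matched DMSO and sterility wells were included. After 24 h at 30 °C in a moist, dark chamber, OD405 was read. % inhibition = 100 − (CTW − SCW)/(GCW − SCW) OD, done in duplicate.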

Candida albicans [19] = experiment: Antifungal activity against Candida albicans ATCC 10231 at 7.8 ug/ml after 24 hrs; assay type: functional; settings: ATCC 10231, 24 h; in short: as §4
Candida albicans [20] = experiment: Antifungal activity against Candida albicans ATCC 10231 at 15.6 ug/ml after 24 hrs; assay type: functional; settings: ATCC 10231, 24 h; in short: as §4
Candida albicans [21] = experiment: Antifungal activity against Candida albicans CCC 130 after 24 hrs by broth microdilution technique; settings: CCC 130, 24 h

Compound `c1ccc2nc(-c3ccncc3)ccc2c1` has an MFC (Candida albicans [1]) of 250 µg/mL (≈ 1210 µM), an MIC (Candida albicans [1]) of 62 µg/mL (≈ 301 µM) and an MIC50 (Candida albicans [1]) of 7.8 µg/mL (≈ 37.8 µM). The MIC80 (Candida albicans [1]) was 15.6 µg/mL (≈ 75.6 µM), the MFC (Saccharomyces cerevisiae) was 250 µg/mL (≈ 1210 µM) and the MIC (Saccharomyces cerevisiae) was 62 µg/mL (≈ 301 µM). It also gave an MFC (Cryptococcus neoformans [2]) of 125 µg/mL (≈ 606 µM), an MIC (Cryptococcus neoformans [2]) of 62 µg/mL (≈ 301 µM) and an MIC50 (Cryptococcus neoformans [2]) of 15.6 µg/mL (≈ 75.6 µM). For the same compound, the MIC80 (Cryptococcus neoformans [2]) was 15.6 µg/mL (≈ 75.6 µM), the MFC (Aspergillus fumigatus) was 125 µg/mL (≈ 606 µM) and the MIC (Aspergillus fumigatus) was 62 µg/mL (≈ 301 µM). The MFC (Aspergillus flavus) was 125 µg/mL (≈ 606 µM), the MIC (Aspergillus flavus) was 62 µg/mL (≈ 301 µM) and the MFC (Aspergillus niger) was 125 µg/mL (≈ 606 µM). The MIC (Aspergillus niger) was 62 µg/mL (≈ 301 µM), the MFC (Nannizzia gypsea) was 62 µg/mL (≈ 301 µM) and the MIC (Nannizzia gypsea) was 62 µg/mL (≈ 301 µM). It also gave an MFC (Trichophyton rubrum) of 62 µg/mL (≈ 301 µM), an MIC (Trichophyton rubrum) of 62 µg/mL (≈ 301 µM) and an MFC [3] of 62 µg/mL (≈ 301 µM). It also gave an MIC [3] of 62 µg/mL (≈ 301 µM), an MIC50 (Candida albicans [4]) of 15.6 µg/mL (≈ 75.6 µM) and an MIC80 (Candida albicans [4]) of 15.6 µg/mL (≈ 75.6 µM). It also gave an MIC50 (Candida albicans [5]) of 15.6 µg/mL (≈ 75.6 µM), an MIC80 (Candida albicans [5]) of 31.2 µg/mL (≈ 151 µM) and an MIC50 (Candida albicans [6]) of 7.8 µg/mL (≈ 37.8 µM). The MIC80 (Candida albicans [6]) was 15.6 µg/mL (≈ 75.6 µM), the MIC50 (Candida albicans [7]) was 7.8 µg/mL (≈ 37.8 µM) and the MIC80 (Candida albicans [7]) was 15.6 µg/mL (≈ 75.6 µM). The MIC50 (Candida albicans [8]) was 7.8 µg/mL (≈ 37.8 µM), the MIC80 (Candida albicans [8]) was 15.6 µg/mL (≈ 75.6 µM) and the MIC80 (Candida albicans [9]) was 31.2 µg/mL (≈ 151 µM). For the same compound, the MIC50 (Nakaseomyces glabratus) was 15.6 µg/mL (≈ 75.6 µM), the MIC80 (Nakaseomyces glabratus) was 15.6 µg/mL (≈ 75.6 µM) and the MIC50 (Candida parapsilosis) was 15.6 µg/mL (≈ 75.6 µM). For the same compound, the MIC80 (Candida parapsilosis) was 31.2 µg/mL (≈ 151 µM), the MIC50 (Pichia kudriavzevii) was 31.2 µg/mL (≈ 151 µM) and the MIC80 (Pichia kudriavzevii) was 62.5 µg/mL (≈ 303 µM). For the same compound, the MIC50 (Candida tropicalis) was 15.6 µg/mL (≈ 75.6 µM), the MIC80 (Candida tropicalis) was 31.2 µg/mL (≈ 151 µM) and the MIC50 (Cryptococcus neoformans [10]) was 15.6 µg/mL (≈ 75.6 µM). The MIC80 (Cryptococcus neoformans [10]) was 31.2 µg/mL (≈ 151 µM), the MIC50 (Cryptococcus neoformans [11]) was 31.2 µg/mL (≈ 151 µM) and the MIC80 (Cryptococcus neoformans [11]) was 31.2 µg/mL (≈ 151 µM). For the same compound, the MIC50 (Cryptococcus neoformans [12]) was 15.6 µg/mL (≈ 75.6 µM), the MIC80 (Cryptococcus neoformans [12]) was 31.2 µg/mL (≈ 151 µM) and the MIC50 (Cryptococcus neoformans [13]) was 7.8 µg/mL (≈ 37.8 µM). The MIC80 (Cryptococcus neoformans [13]) was 31.2 µg/mL (≈ 151 µM), the MIC50 (Cryptococcus neoformans [14]) was 31.2 µg/mL (≈ 151 µM) and the MIC80 (Cryptococcus neoformans [14]) was 31.2 µg/mL (≈ 151 µM). It also gave an MIC50 (Cryptococcus neoformans [15]) of 7.8 µg/mL (≈ 37.8 µM), an MIC80 (Cryptococcus neoformans [15]) of 31.2 µg/mL (≈ 151 µM) and an inhibition at 31.2 µg/mL (Cryptococcus neoformans [16]) of 80%. The inhibition at 15.6 µg/mL (Cryptococcus neoformans [17]) was 80%, the inhibition at 31.2 µg/mL (Candida albicans [18]) was 80% and the inhibition at 7.8 µg/mL (Candida albicans [19]) was 50%. For the same compound, the inhibition at 15.6 µg/mL (Candida albicans [20]) was 80% and the MIC50 (Candida albicans [21]) was 15.6 µg/mL (≈ 75.6 µM).
